This note sets out measurements from ChEMBL document CHEMBL4385662, “Anti-tubercular activity of novel 4-anilinoquinolines and 4-anilinoquinazolines” (Bioorg Med Chem Lett, 2019).

The source made the active and inactive calls. No cut-off for these calls is given here.

The nature of one test: cells. In kind it is ADME, cell-based. The following applies: Homo sapiens, WS1, 48 h.
The test system of test [1] is Mycobacterium tuberculosis. The test is described as follows: Anti-tubercular activity against Mycobacterium tuberculosis H37Rv expressing LuxABCDE assessed as relative luminescence by measuring ratio of RLU (test compound)/RLU(no compound) at 1.25 uM by luminescence based assay. In kind it is functional.
Test [2] concerns Mycobacterium tuberculosis. The test is described as follows: Anti-tubercular activity against Mycobacterium tuberculosis H37Rv expressing LuxABCDE assessed as relative luminescence by measuring ratio of RLU (test compound)/RLU(no compound) at 2.5 uM by luminescence based assay. In kind it is functional.
Test [3] deals with Mycobacterium tuberculosis. Put plainly: Anti-tubercular activity against Mycobacterium tuberculosis H37Rv expressing LuxABCDE assessed as relative luminescence by measuring ratio of RLU (test compound)/RLU(no compound) at 5 uM by luminescence based assay. The format is functional.
Test [4] has as its system Mycobacterium tuberculosis. The test is described as follows: Anti-tubercular activity against Mycobacterium tuberculosis H37Rv expressing LuxABCDE assessed as relative luminescence by measuring ratio of RLU (test compound)/RLU(no compound) at 10 uM by luminescence based assay. In kind it is functional.
Test [5] concerns Mycobacterium tuberculosis. The test is described as follows: Anti-tubercular activity against Mycobacterium tuberculosis H37Rv expressing LuxABCDE assessed as relative luminescence by measuring ratio of RLU (test compound)/RLU(no compound) at 20 uM by luminescence based assay. In kind it is functional.
The test system of test [6] is Mycobacterium tuberculosis. Put plainly: Anti-tubercular activity against Mycobacterium tuberculosis H37Rv expressing LuxABCDE assessed as relative luminescence by measuring ratio of RLU (test compound)/RLU(no compound) at 0.625 uM by luminescence based assay. In kind it is functional, organism-based.
For test [7], the system named is Mycobacterium tuberculosis. Put plainly: Anti-tubercular activity against Mycobacterium tuberculosis H37Rv expressing LuxABCDE assessed as reduction in microbial growth by luminescence based assay. The format is functional. The method, boiled down:
(§1)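 Growth inhibition was assessed by two assays. […] Values are the mean of 3 biological replicates with standard deviation.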

Test [8] has as its system Mycobacterium tuberculosis. Put plainly: Anti-tubercular activity against Mycobacterium tuberculosis H37Rv expressing LuxABCDE assessed as reduction in microbial growth at 5 uM by luminescence based assay relative to control. The format is functional. The conditions noted are these: read-out: GI. Put shortly: as §1
Test [9] concerns Mycobacterium tuberculosis. Put plainly: Anti-tubercular activity against Mycobacterium tuberculosis H37Rv expressing LuxABCDE assessed as reduction in microbial growth at 20 uM by luminescence based assay relative to control. The conditions noted are these: read-out: GI. In kind it is functional. Put shortly:
as §1
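Throughout, for IC50: cell viability loss read out with alamar blue dye, IC50 being the concentration cutting viability by half.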

As for `Oc1ccc2ncnc(Nc3ccc(OCc4ccccc4F)cc3)c2c1`, the IC50 (as a rule, the midpoint of a concentration-inhibition curve) in the test “cells” amounted to 28 µM. Moreover, the Ratio amounted to 0.89 in [1]; 0.82 in [2]; 0.63 in [3]; 0.46 in test [4]; 0.28 in [5]. Further, in test [6], the outcome was inactive.
In the test “cells”, `COc1ccc2c(Nc3ccc(OCc4ccccc4)cc3)ncnc2c1` yielded an IC50 of more than 100 µM. Besides, the Ratio in test [1] is 1.05; in [2], 1.12; in test [3], 0.99; in test [4], 0.87; in test [5] it was 0.64. Further, the result in test [6] was inactive.
`Oc1cc2ncnc(Nc3ccc(OCc4ccccc4)cc3)c2cc1O` yielded an IC50 in “cells” of 8.8 µM. Moreover, the Ratio in [1] worked out at 0.95; in test [2], 0.93; in [3] it was 0.91; in test [4], 0.76; in test [5], 0.69. The result in [6] was inactive.
In the test “cells”, `Oc1ccc2c(Nc3ccc(OCc4ccc(F)cc4)cc3)ncnc2c1` returned an IC50 of more than 100 µM. Further, the Ratio in [1] amounted to 0.94; in [2] it was 1.01; in test [3] it was 0.9; in [4], 0.89; in test [5], 0.83. The outcome in test [6] was inactive.
Molecule `CS(=O)(=O)CCNCc1ccc(-c2ccc3ncnc(Nc4ccc(OCc5cccc(F)c5)c(Cl)c4)c3c2)o1` [LAPATINIB] registered an IC50 in the test “cells” of 13 µM. Also, the Ratio in test [1] is 0.99; in [2], 0.9; in test [3], 0.74; in [4], 0.17; in [5], 0.08. Besides, in test [6], the result was inactive.
`COc1cc2nccc(Nc3ccc(OCc4ccc(C)cc4)cc3)c2cc1OC` returned an IC50 in the test “cells” of 5.4 µM. The Ratio in [1] is listed as 0.43; in test [2] it was 0.17; in test [3], 0.1; in test [4], 0.08; in test [5] it was 0.09. The MIC90 (commonly the lowest concentration that inhibits either 90% of growth or 90% of the strains tested, depending on the study) in test [7] is 0.63 to 1.25 µM. Further, in test [8], the inhibition of growth at 5 µM was determined as 98%. In addition, the inhibition of growth at 20 µM in [9] turned out to be 98%.
In the test “cells”, `Oc1ccc2ncnc(Nc3ccc(OCc4cccc(F)c4)cc3)c2c1` gave an IC50 of 12 µM. Besides, the Ratio came to 0.76 in [1]; 0.64 in test [2]; 0.49 in test [3]; 0.39 in [4]; 0.25 in [5]. In addition, the outcome in [6] was inactive.
